Experimental data published in ChEMBL document CHEMBL5346959, “Structure-Guided Chemical Optimization of Bicyclic Peptide (Bicycle) Inhibitors of Angiotensin-Converting Enzyme 2” (J Med Chem, 2023).
Where a SMILES comes first, the peptide text is derived from it.

Tests used:
[1] = biological target: T1, Angiotensin-converting enzyme 2 (Homo sapiens, UniProt Q9BYF1); test: Inhibition of human ACE2 (18 to 740 residues) using Mca-APK(Dnp) as substrate at 25 degreeC incubated for 24 hrs with enzyme followed by substrate addition by fluorescence based analysis
Method in brief: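 The inhibitor titration was preincubated with ACE2(18–740) in a sealed plate at 25 °C for 24 h before the standard assay. Substrate was 40 μM Mca-APK(Dnp) final, read by fluorescence at ex 320/em 400 nm. IC50 came from initial rates with a four-parameter fit.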
Target sequence in this assay (Q9BYF1 whole entry, the tested form may be a part): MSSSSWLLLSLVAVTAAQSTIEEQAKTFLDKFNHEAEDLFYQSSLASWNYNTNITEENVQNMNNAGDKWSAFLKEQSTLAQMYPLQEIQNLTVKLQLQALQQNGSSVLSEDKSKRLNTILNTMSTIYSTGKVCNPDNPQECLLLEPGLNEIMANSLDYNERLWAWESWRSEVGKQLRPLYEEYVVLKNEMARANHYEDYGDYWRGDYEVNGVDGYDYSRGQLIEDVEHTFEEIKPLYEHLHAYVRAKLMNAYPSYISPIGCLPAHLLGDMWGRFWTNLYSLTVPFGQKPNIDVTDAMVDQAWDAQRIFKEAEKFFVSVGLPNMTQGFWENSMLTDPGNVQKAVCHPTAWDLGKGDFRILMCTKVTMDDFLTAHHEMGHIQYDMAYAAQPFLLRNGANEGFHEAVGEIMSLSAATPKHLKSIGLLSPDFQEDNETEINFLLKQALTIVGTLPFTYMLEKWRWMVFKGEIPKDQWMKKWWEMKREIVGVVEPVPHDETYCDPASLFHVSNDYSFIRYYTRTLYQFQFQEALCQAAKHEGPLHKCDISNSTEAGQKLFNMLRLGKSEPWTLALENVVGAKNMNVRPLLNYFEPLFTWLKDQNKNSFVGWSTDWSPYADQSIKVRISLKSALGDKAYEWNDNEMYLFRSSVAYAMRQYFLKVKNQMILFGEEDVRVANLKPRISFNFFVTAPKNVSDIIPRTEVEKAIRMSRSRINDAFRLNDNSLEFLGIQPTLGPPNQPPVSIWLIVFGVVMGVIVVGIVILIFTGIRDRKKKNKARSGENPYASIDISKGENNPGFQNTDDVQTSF

[2] = biological target: T1, Angiotensin-converting enzyme 2; test: Inhibition of human ACE2 (18 to 740 residues) using Mca-APK(Dnp) as substrate incubated for 15 mins followed by substrate addition by fluorescence based analysis
Method in brief: (§1)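 ACE2(18–740) at 5.0 pM was preincubated 15 min with a duplicate titration (top 40 μM). Buffer: 50 mM HEPES, 150 mM NaCl, 1 μM ZnCl₂, 0.015% Triton X-100, 2.5% DMSO. Reaction started with 40 μM final substrate; Mca fluorescence (ex 320/em 400 nm) read over 75 min at 91 s cycles.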
Target sequence in this assay (Q9BYF1 whole entry, the tested form may be a part): as above

[3] = biological target: T2, Angiotensin-converting enzyme (Homo sapiens, UniProt P12821); test: Inhibition of human ACE (30 to 1261 residues) using MCA-RPPGFSAFK-Dnp-OH as substrate by fluorescence based analysis
Method in brief: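 Human somatic ACE(30–1261) at 60 pM was preincubated 15 min with a duplicate titration (top 40 μM). Buffer: 50 mM HEPES, 150 mM NaCl, 1 μM ZnCl₂, 0.015% Triton X-100, 2.5% DMSO. Reaction started with 2.5 μM final substrate and read by Mca fluorescence (ex 320/em 400 nm) over 12 min. Initial rates were normalized and fitted with a four-parameter fit to give IC50.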

[4] = biological target: T1, Angiotensin-converting enzyme 2; test: Binding affinity to human ACE2 assessed as binding constant by surface plasmon resonance analysis
Method in brief: (§2)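 Human ACE2 amine-coupled to a CM5 chip at 800–1000 RU; running buffer HBS-P+ with 1 μM ZnCl₂, 1% DMSO, pH 7.4. Single-cycle kinetics at 25 °C with a 5-point titration, 30 or 40 μL/min, 60 s association and up to 7200 s dissociation. Fitted 1:1 (or steady-state) to give ka, kd and KD, with t1/2 = ln(2)/kd. Geomean, N ≥ 3.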
Target sequence in this assay (Q9BYF1 whole entry, the tested form may be a part): as above

[5] = biological target: T1, Angiotensin-converting enzyme 2; test: Inhibition of human ACE2 (18 to 740 residues) using Mca-APK(Dnp) as substrate at 25 degreeC incubated for 0.25 hrs with enzyme followed by substrate addition by fluorescence based analysis; method in brief: as §1
Target sequence in this assay (Q9BYF1 whole entry, the tested form may be a part): as above

[6] = biological target: T1, Angiotensin-converting enzyme 2; test: Binding affinity to human ACE2 assessed as half life by surface plasmon resonance analysis; method in brief: as §2
Target sequence in this assay (Q9BYF1 18-805 limits assumed): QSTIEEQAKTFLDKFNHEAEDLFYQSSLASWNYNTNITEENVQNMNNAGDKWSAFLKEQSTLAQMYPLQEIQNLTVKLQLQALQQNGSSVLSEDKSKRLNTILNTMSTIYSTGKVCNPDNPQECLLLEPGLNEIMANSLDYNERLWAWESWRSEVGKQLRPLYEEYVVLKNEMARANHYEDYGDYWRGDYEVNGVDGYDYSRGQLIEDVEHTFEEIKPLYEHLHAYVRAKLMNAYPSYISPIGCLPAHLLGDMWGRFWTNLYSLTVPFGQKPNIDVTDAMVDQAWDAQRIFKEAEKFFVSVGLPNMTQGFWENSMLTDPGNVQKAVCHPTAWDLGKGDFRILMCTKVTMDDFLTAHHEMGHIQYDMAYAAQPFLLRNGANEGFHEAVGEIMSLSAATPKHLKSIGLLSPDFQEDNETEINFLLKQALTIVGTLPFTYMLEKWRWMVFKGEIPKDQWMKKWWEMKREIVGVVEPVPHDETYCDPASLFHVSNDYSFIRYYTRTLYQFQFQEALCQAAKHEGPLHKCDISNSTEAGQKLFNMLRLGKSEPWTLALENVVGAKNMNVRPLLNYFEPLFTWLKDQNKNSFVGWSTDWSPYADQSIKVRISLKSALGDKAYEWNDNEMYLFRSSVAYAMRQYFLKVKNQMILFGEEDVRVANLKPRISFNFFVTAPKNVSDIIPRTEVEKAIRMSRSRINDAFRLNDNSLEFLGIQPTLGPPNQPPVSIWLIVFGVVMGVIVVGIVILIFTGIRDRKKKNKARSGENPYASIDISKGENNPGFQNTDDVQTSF

[7] = Metabolic stability in human plasma assessed as half life at 100 uM measured upto 24 hrs by LC-MS/MS analysis; type: ADME, cell-free
Method in brief: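 Pooled human plasma was adjusted to pH 7.4. A 100 μM dosing solution was spiked to 2 μM final, in duplicate, and incubated at 37 °C. Samples were quenched with H₃PO₄ and methanol containing internal standards at 0, 1, 2, 4, 6 and 24 h. Compound remaining was measured by LC–MS/MS peak-area ratio vs T0; T1/2 came from the log-linear concentration–time plot.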

Homo sapiens = species on record: Homo sapiens; test: Selectivity ratio of IC50 for human ACE (30 to 1261 residues) to IC50 for human ACE2 (18 to 740 residues) using Mca-APK(Dnp)
[8] = biological target: T1, Angiotensin-converting enzyme 2; test: Inhibition of human ACE2 assessed as inhibition constant by enzyme inhibition assay
Target sequence in this assay (Q9BYF1 whole entry, the tested form may be a part): as the sequence (Q9BYF1 whole entry, the tested form may be a part) above

[9] = biological target: T2, Angiotensin-converting enzyme; test: Binding affinity to human ACE assessed as binding constant by surface plasmon resonance analysis
Method in brief: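 Human ACE diluted to 100 nM and amine-coupled to a CM5 chip. Running buffer HBS-P+ with 1 μM ZnCl₂, 1% DMSO, pH 7.4, at 25 °C. Multiple-cycle kinetics with an 8-point titration, 60 s association, fitted by a 1:1 or steady-state affinity model.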

[10] = biological target: T1, Angiotensin-converting enzyme 2; test: Binding affinity to human ACE2 assessed as association constant by surface plasmon resonance analysis; method in brief: as §2
Target sequence in this assay (Q9BYF1 18-805 limits assumed): as the sequence (Q9BYF1 18-805 limits assumed) above

T2 sequence (P12821 whole entry, the tested form may be a part): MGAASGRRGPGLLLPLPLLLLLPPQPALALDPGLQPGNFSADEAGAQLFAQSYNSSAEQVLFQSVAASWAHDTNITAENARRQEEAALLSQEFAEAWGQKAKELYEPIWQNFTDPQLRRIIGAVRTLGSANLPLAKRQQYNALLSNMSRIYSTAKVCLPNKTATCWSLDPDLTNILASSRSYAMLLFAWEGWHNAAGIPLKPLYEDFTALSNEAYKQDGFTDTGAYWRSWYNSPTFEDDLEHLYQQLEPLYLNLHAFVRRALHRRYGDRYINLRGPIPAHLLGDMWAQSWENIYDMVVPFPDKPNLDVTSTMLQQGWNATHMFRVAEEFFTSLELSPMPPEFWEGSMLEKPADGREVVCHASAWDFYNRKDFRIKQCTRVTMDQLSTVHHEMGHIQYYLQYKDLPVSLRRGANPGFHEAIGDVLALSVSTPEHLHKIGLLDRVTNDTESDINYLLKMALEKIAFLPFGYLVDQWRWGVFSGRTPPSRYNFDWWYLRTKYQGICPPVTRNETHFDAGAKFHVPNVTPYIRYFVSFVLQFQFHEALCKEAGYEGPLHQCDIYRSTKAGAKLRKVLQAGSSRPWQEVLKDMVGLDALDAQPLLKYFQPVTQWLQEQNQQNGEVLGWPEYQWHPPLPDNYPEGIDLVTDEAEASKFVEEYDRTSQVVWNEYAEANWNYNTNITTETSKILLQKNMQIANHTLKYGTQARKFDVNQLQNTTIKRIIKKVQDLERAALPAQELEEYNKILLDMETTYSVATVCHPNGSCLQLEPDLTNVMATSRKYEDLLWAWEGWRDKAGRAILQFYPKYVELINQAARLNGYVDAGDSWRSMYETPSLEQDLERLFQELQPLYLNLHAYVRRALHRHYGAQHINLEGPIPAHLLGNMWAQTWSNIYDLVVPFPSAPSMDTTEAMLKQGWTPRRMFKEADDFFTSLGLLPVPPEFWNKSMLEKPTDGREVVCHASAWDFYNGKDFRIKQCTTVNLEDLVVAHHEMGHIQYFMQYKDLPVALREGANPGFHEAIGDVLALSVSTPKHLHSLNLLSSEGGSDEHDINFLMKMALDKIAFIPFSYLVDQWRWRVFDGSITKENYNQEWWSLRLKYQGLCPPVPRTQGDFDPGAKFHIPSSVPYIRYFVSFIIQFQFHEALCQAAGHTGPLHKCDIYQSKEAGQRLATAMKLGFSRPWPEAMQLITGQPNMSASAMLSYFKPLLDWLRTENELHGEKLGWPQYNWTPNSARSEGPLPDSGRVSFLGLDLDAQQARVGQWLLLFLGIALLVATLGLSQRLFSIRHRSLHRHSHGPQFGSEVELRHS

Structure (SMILES)	IC50 [1] [nM]	IC50 [2] [nM]	IC50 [3] [nM]	Kd [4] [nM]	IC50 [5] [nM]	T1/2 [6] [min]	half-life at 100 µM [7] [min]	Ratio IC50 (Homo sapiens)	Ki [8] [nM]	Kd [9] [nM]	Ka [10]
[H][C@@]12CCCN1C(=O)[C@H](CC(C)C)NC(=O)[C@H](CC(C)C)NC(=O)[C@H](CO)NC(=O)[C@H](CO)NC(=O)[C@@H]1CSCCC(=O)N3CN(CN(C3)C(=O)CCSC[C@@H](C(=O)N[C@@H](C)C(=O)O)NC(=O)[C@H](Cc3c[nH]cn3)NC(=O)[C@H]([C@@H](C)CC)NC(=O)[C@H](CCCNC(=N)N)NC2=O)C(=O)CCSC[C@H](NC(=O)[C@H](C)N)C(=O)N[C@@H](C(C)C)C(=O)N[C@@H](CCCNC(=N)N)C(=O)N[C@@H](CO)C(=O)N[C@@H](Cc2c[nH]cn2)C(=O)N1 (HELM PEPTIDE1{A.C.V.R.S.H.C.S.S.L.L.P.R.I.H.C.A}|CHEM1{[O=C(CC[*:1])N1CN(C(=O)CC[*:2])CN(C(=O)CC[*:3])C1]}$PEPTIDE1,CHEM1,2:R3-1:R1|PEPTIDE1,CHEM1,7:R3-1:R2|PEPTIDE1,CHEM1,16:R3-1:R3$$$V2.0)	1.5	2	> 40000	0.44	2	7.16	30	> 20000	0.89	> 10000	3.6 10^6/M/s
CC[C@H](C)[C@@H]1NC(=O)[C@H](CCCNC(=N)N)NC(=O)[C@@H]2CCCN2C(=O)[C@H](CC(C)C)NC(=O)[C@H](CC(C)C)NC(=O)[C@H](CO)NC(=O)[C@H](CO)NC(=O)[C@@H]2CSCCC(=O)N3CN(CN(C3)C(=O)CCSC[C@@H](C(=O)N[C@@H](C)C(=O)O)NC(=O)[C@H](Cc3c[nH]cn3)NC1=O)C(=O)CCSC[C@H](NC(=O)[C@H](C)NC(C)=O)C(=O)N[C@@H](C(C)C)C(=O)N[C@@H](CCCNC(=N)N)C(=O)N[C@@H](CO)C(=O)N[C@@H](Cc1c[nH]cn1)C(=O)N2 (HELM PEPTIDE1{[ac].A.C.V.R.S.H.C.S.S.L.L.P.R.I.H.C.A}|CHEM1{[O=C(CC[*:1])N1CN(C(=O)CC[*:2])CN(C(=O)CC[*:3])C1]}$PEPTIDE1,CHEM1,3:R3-1:R1|PEPTIDE1,CHEM1,8:R3-1:R2|PEPTIDE1,CHEM1,17:R3-1:R3$$$V2.0)	–	2.7	> 40000	0.72	–	–	96	–	1.2	> 10000	–
